Data as given in ChEMBL document CHEMBL1126065, “Synthesis and antiallergic activity of 11-(aminoalkylidene)-6,11-dihydrodibenz[b,e]oxepin derivatives” (J Med Chem, 1992).

Experiments:
[1] = target: Histamine H1 receptor (Cavia porcellus) (UniProt P31389); test: (§1) The compound was tested in vitro for binding affinity against histamine H1 receptor from guinea pig cerebellum, using [3H]pyrilamine as radioligand at 0.1 uM; assay type: tissue-based
Summary of the method: (§2)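 Male Hartley guinea-pig cerebellum membranes (washed twice, 35000–35500g) in 50 mM Na/K phosphate, pH 7.5. Tissue (10 mg wet weight) was incubated with 3.8 nM [3H]pyrilamine and 0.1 μM drug for 30 min at 25 °C. Nonspecific binding was set with 1 μM astemizole. Bound ligand was collected by GF/C filtration with three ice-cold washes and counted by liquid scintillation.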

[2] = target: T1, Muscarinic acetylcholine receptor M1 (Rattus norvegicus) (UniProt P08482); test: The compound was tested in vitro for binding affinity against muscarinic acetylcholine Muscarinic acetylcholine receptor M1 from rat striatum, using [3H]quinuclidinyl benzilate as radioligand at 10 uM.
T1 sequence (whole entry): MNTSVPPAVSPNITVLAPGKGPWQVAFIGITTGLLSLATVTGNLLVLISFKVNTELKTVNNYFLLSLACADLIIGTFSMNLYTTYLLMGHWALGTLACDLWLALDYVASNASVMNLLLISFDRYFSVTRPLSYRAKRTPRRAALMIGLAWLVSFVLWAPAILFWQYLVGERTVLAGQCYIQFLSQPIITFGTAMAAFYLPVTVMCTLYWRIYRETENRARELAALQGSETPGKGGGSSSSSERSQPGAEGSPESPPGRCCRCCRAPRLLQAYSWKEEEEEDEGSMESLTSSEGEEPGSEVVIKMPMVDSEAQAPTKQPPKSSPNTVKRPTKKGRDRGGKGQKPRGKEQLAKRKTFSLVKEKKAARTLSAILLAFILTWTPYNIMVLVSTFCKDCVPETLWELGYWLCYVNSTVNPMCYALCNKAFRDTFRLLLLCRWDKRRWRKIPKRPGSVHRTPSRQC
Summary of the method: (§3)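 Rat striatum was homogenized in water and diluted to 200 volumes in 50 mM Na/K phosphate, pH 7.4. Tissue (5 mg wet weight) was incubated with 1.26 nM [3H]quinuclidinyl benzilate for 60 min at 37 °C. Nonspecific binding was defined with 1 μM unlabeled dexetimide. Bound ligand was collected by GF/B filtration with three ice-cold buffer washes and counted by scintillation.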

Rattus norvegicus [3] = test: The compound at 1 uM was tested in vivo for inhibitory effect on 48-h homologous passive cutaneous anaphylaxis (PCA) in rats administered perorally; assay type: functional; details: in the assay text read “at 1 mg/kg” for “at 1 uM”
Summary of the method: (§4)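 Male Wistar rats, three per group, received intradermal anti-ovalbumin rat IgE serum (0.05 mL, 1:8 in saline) at two dorsal sites. After 48 h they were challenged iv with 1 mg ovalbumin plus 5 mg Evans blue. Compound was given orally 1 h before challenge. […] ED50 came from responders (>50% inhibition).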

Cavia porcellus = test: The compound was tested in vivo for the inhibition of IgG1-mediated bronchoconstriction in guinea pig at 0.03 mg/kg administered perorally; assay type: functional; details: route oral; for ED50: read-out: ID50 (the source's name)
Summary of the method: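 Male Hartley guinea pigs, 8–12 per group, were passively sensitized ip with 1 mL IgG-like anti-ovalbumin antiserum. After 24 h they were urethane-anesthetized, ventilated and given gallamine. Compound was given orally 1 h before ovalbumin challenge (5 mg/kg iv). Konzett–Rössler overflow was read as % inhibition versus controls at 5 min after challenge.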

Histamine H1 receptor [4] = target: T2, Histamine H1 receptor (Cavia porcellus, UniProt P31389); test: Binding affinity for histamine H1 receptor from guinea pig cerebellum, using [3H]pyrilamine as radioligand at 0.1 uM; assay type: tissue-based; summary of the method: as §2
[5] = target: T1, Muscarinic acetylcholine receptor M1 (Rattus norvegicus); test: Binding affinity for Muscarinic acetylcholine receptor M1 from rat striatum, using [3H]quinuclidinyl benzilate as radioligand at 10 uM.
Summary of the method: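 Rat striatum was homogenized in water and diluted to 200 volumes in 50 mM Na/K phosphate, pH 7.4. Nonspecific binding was defined with 1 μM unlabeled dexetimide. Bound ligand was collected by GF/B filtration with three ice-cold buffer washes and counted by scintillation.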

Rattus norvegicus [6] = test: The compound was tested in vivo for inhibitory effect on 48-h homologous passive cutaneous anaphylaxis (PCA) in rats administered perorally; assay type: functional; details: po; summary of the method: as §4
Rattus norvegicus [7] = test: The compound at 1 mg/kg was tested in vivo for inhibitory effect on 48-h homologous passive cutaneous anaphylaxis (PCA) in rats administered perorally
Histamine H1 receptor [8] = target: T2, Histamine H1 receptor; test: as §1; assay type: tissue-based
Summary of the method: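 Male Hartley guinea-pig cerebellum membranes (washed twice, 35000–35500g) in 50 mM Na/K phosphate, pH 7.5. Nonspecific binding was set with 1 μM astemizole. Bound ligand was collected by GF/C filtration with three ice-cold washes and counted by liquid scintillation.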

[9] = target: T1, Muscarinic acetylcholine receptor M1 (Rattus norvegicus); test: The compound was tested in vitro for binding affinity Muscarinic acetylcholine receptor M1 from rat striatum, using [3H]quinuclidinyl benzilate as radioligand at 10 uM.; summary of the method: as §3
Rattus norvegicus [10] = test: The compound at 10 uM was tested in vivo for inhibitory effect on 48-h homologous passive cutaneous anaphylaxis (PCA) in rats administered perorally; assay type: functional; details: in the assay text read “at 10 mg/kg” for “at 10 uM”; summary of the method: as §4

Histamine H1 receptor (Cavia porcellus), sequence (P31389 whole entry): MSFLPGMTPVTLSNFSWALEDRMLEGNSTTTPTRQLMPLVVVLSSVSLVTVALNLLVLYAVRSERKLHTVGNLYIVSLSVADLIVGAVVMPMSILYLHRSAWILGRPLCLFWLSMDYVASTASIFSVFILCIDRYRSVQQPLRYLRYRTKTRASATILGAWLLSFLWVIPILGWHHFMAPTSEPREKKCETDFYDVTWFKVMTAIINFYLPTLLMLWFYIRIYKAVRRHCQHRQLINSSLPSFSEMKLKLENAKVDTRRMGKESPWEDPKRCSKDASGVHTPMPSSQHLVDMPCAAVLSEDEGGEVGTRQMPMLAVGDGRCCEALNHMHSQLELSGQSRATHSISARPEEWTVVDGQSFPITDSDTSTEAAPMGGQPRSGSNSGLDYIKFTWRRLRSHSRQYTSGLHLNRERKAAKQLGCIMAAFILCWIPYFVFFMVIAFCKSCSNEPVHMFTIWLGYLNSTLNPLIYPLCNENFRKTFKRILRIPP
T2 sequence (P31389 whole entry): as above

Row | SMILES | inhibition in vivo at 0.03 mg/kg (Cavia porcellus) [%] | Ki (Histamine H1 receptor [4]) [nM] | inhibition [5] [%] | ED50 (Rattus norvegicus [6]) [mg/kg] | ED50 (Cavia porcellus) [mg/kg] | further results
1 | CC(C)O.O=C(O)c1ccc2c(c1)/C(=C\CCN1CCOCC1)c1ccccc1CO2 | -1 |  |  |  |  | inhibition [1]: 24%; inhibition [2]: -2%; Inhibition (Rattus norvegicus [3]): 74%
2 | CN(C)CCC/C=C1/c2ccccc2COc2ccc(CC(=O)O)cc21 | 60 | 4.6 | 2 |  |  | Inhibition (Rattus norvegicus [3]): 55%
3 | CN(C)CC/C=C1\c2ccccc2COc2ccc(CCO)cc21 |  | 0.48 | 72 | 0.14 | 0.0059 | 
4 | CN(C)CC/C=C1/c2ccccc2COc2cc(C(=O)O)ccc21 |  | 24 | -1 |  |  | Inhibition (Rattus norvegicus [7]): 19%
5 | CN(C)CC/C=C1\c2ccccc2COc2ccc(CCC(=O)O)cc21 |  | 4.2 | 5 | 0.26 | 0.0064 | 
6 | CN(C)CCC/C=C1\c2ccccc2COc2ccc(C(=O)O)cc21 | 1.4 | 6.3 | 12 | 1.2 |  | 
7 | CN(C)CC/C=C1/c2ccccc2COc2ccc(C(=O)O)cc21 |  | 20 | 1 | 0.25 | 0.053 | 
8 | CN(C)CCC/C=C1/c2ccccc2COc2ccc(C(=O)O)cc21 | 11 |  | 2 | 1.2 |  | Ki (Histamine H1 receptor [8]): 5.8 nM
9 | CN(C)CC/C=C1/c2ccccc2COc2ccc(CCC(=O)O)cc21 |  |  |  | 0.32 | 0.015 | Ki (Histamine H1 receptor [8]): 15 nM; inhibition [9]: 2%
10 | CN(C)CC/C=C1/c2ccccc2COc2ccc(CCO)cc21 |  |  | 80 | 0.12 |  | Ki (Histamine H1 receptor [8]): 0.63 nM
11 | CCN(CC)CC/C=C1/c2ccccc2COc2ccc(C(=O)O)cc21.O=C(O)/C=C/C(=O)O | 19 | 10 | 3 | 0.12 |  | 
12 | O=C(O)/C=C/C(=O)O.O=C(O)c1ccc2c(c1)/C(=C\CCN1CCCC1)c1ccccc1CO2 | 8.7 | 5 | 3 |  |  | Inhibition (Rattus norvegicus [10]): 53%
13 | CN(C)CC/C=C(/c1ccccc1)c1cccc(C(=O)O)c1 |  |  | 4 |  |  | inhibition [1]: 10%
14 | CN(C)CC/C=C1\c2ccccc2COc2ccc(CC(=O)O)cc21 |  | 5.2 | -1 | 0.021 | 0.0041 | 
15 | CN(C)C/C=C1\c2ccccc2COc2ccc(CC(=O)O)cc21 |  |  |  | 0.077 | 0.018 | Ki (Histamine H1 receptor [8]): 11 nM; inhibition [9]: 1%
16 | CN1CCN(C/C=C2\c3ccccc3COc3ccc(C(=O)O)cc32)CC1.O=C(O)/C=C/C(=O)O |  |  |  |  |  | Inhibition (Rattus norvegicus [7]): 10%; inhibition [1]: 0%; inhibition [2]: 2%
17 | O=C(O)/C=C/C(=O)O.O=C(O)c1ccc2c(c1)/C(=C/CN1CCOCC1)c1ccccc1CO2 |  |  |  |  |  | Inhibition (Rattus norvegicus [7]): 12%; inhibition [1]: 19%; inhibition [2]: 2%
18 | CN(C)CC/C=C1\c2ccccc2COc2ccc(C(=O)O)cc21.O=C(O)/C=C/C(=O)O |  | 4.2 | 5 | 0.74 | 0.021 | 
19 | CN(C)CC/C=C1/c2ccccc2COc2ccc(CC(=O)O)cc21.Cl [OLOPATADINE HYDROCHLORIDE] |  | 16 | 3 | 0.049 | 0.03 | 
20 | CN(C)C/C=C1\c2ccccc2COc2ccc(C(=O)O)cc21.O=C(O)/C=C/C(=O)O | 28 | 12 | -2 |  |  | Inhibition (Rattus norvegicus [7]): 19%
21 | Cc1ccc2c(c1)/C(=C/CCN(C)C)c1ccccc1CO2.O=C(O)/C=C/C(=O)O |  | 0.13 |  |  |  | Inhibition (Rattus norvegicus [3]): 20%
22 | O=C(O)c1ccc2c(c1)/C(=C\CCN1CCSCC1)c1ccccc1CO2 | 27 | 7.6 | 27 |  |  | Inhibition (Rattus norvegicus [3]): 60%
23 | CN1CCN(C/C=C2\c3ccccc3COc3ccc(CC(=O)O)cc32)CC1.O=C(O)/C=C/C(=O)O |  |  |  |  |  | inhibition [1]: 29%; inhibition [2]: 3%; Inhibition (Rattus norvegicus [3]): 44%
24 | CN(C)CCSC1c2ccccc2COc2ccc(C(=O)O)cc21.Cl (configuration not stated) |  | 14 |  | 0.92 | 0.029 | inhibition [2]: 7%
25 | O=C(O)/C=C/C(=O)O.O=C(O)c1ccc2c(c1)/C(=C/CN1CCSCC1)c1ccccc1CO2 |  |  |  |  |  | inhibition [1]: 30%; inhibition [2]: 3%; Inhibition (Rattus norvegicus [10]): 24%
26 | CN1CCC(=C2c3ccccc3CC(=O)c3sccc32)CC1 [KETOTIFEN] |  |  | 55 | 4.8 | 0.009 | 
27 | CN(C)CC/C=C1/c2ccccc2COc2ccc(/C=C/C(=O)O)cc21.O=C(O)/C=C/C(=O)O | 1.1 | 29 | -1 | 1 |  | 
